# Calls of active or inactive are those of the source.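 Rule for the calls, unless noted: active = viability loss from added drug above about 55%, and viability with drug at most 40%, in both replicates (limit read from the data, passing the limit was not always enough); inconclusive = both conditions met in only one replicate; inactive = neither replicate meets both conditions.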
# Assays:
# [1] = SK-BR-3 cell growth inhibitors, pilot screen, 24 h, human (AID 572;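 active = viability at or below 10% of carrier control in both of two separate runs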;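 note: compound exposure lasted between 18 and 24 h rather than exactly 24 h; 100% = carrier-treated control wells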); conditions: SK-BR-3 viability, CellTiter-Glo luminescence, at 10 µM, stronger effect = lower value
# [2] = HUVEC growth inhibition – cell-based, human, primary screen (AID 575;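 active = viability at or below 30% in both replicate assays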;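 note: 100% = median of untreated cell wells with 0.1% DMSO on each plate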); conditions: HUVEC proliferation, CellTiter-Glo luminescence, 72 h; at 10 µM; stronger effect = lower value
# Method in brief: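 Assay system: Primary human umbilical vein endothelial cells | Quantity: 1250 cells per well | Medium: Supplemented EBM, 2% fetal bovine serum | Detection: CellTiter-Glo luminescence measuring cellular ATP | Read-out: % viability vs DMSO wells | Plate: Collagen-coated 384-well format | Times: 72 h exposure, 37 °C, 5% CO2, 30 min RT equilibration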
# [3] = growth inhibitors of H69AR lung tumor, primary screen, human, duplicate replicates (AID 580;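 active = viability at or under a set limit in both replicates, limit being median viability minus 3 SD, cut at about 48% in these data, passing the limit was not always enough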;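 note: 100% = mean luminescence of untreated wells and 0% = no signal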); conditions: H69AR lung tumor cells viability, ATP luminescence, 72 h; at 10 µM; stronger effect = lower value
# [4] = reversal of MRP1-mediated doxorubicin resistance, pilot screen, H69AR cells, doxorubicin co-treatment (AID 601); conditions: CellTiter-Glo, 72 h, at 10 µM; for differential viability (reversal): stronger effect = higher value
# [5] = 384-well plate pilot, post-Golgi transport modulator project, inhibition of yeast transport mutant growth (AID 636; in the data active = inhibition above about 31%); conditions: absorbance 615 nm, about 18 h, stronger effect = higher value
# [6] = growth suppression of yeast trafficking mutant, preliminary HTS, modulators of trafficking downstream of Golgi apparatus project, 1536-format plate, OD 615 nm (AID 637; in the data active = inhibition above about 30%); conditions: yeast transport mutant growth, absorbance 615 nm, 18 h; stronger effect = higher value
# [7] = H69AR cells + 2 uM doxorubicin, measured here: viability with 2 uM doxorubicin, stronger effect = lower value
# [8] = H69AR cells, compound alone cytotoxicity
Structure (SMILES),viability [1],viability [2],viability [3],differential viability (reversal) ([4]; H69AR cells + 2 uM doxorubicin),"viability [4, 7]","viability [4, 8]",inhibition [5],inhibition [6]
O=C(NCc1ccco1)c1ccc2c(=O)n(CC3CCCO3)c(=S)[nH]c2c1 (configuration not stated),94% (inactive),76% (inactive),94.4% (inactive),7.56% (inactive),86.9%,94.4%,-2.73% (inactive),-0.66% (inactive)
CN(Cc1ccccc1)C(=O)c1ccccc1NC(=O)c1ccco1,94% (inactive),104% (inactive),101% (inactive),13.5% (inactive),87.1%,101%,-1.76% (inactive),-2.55% (inactive)
CC(=O)N1CCc2cc(S(=O)(=O)NCCC(=O)Nc3cc(C)cc(C)c3)ccc21,95% (inactive),104% (inactive),95.6% (inactive),0.35% (inactive),95.3%,95.6%,-4.93% (inactive),-4% (inactive)
COc1ccc(-c2nnc(SC(C)C(=O)Nc3nccs3)n2-c2ccccc2)cc1OC (configuration not stated),105% (inactive),83.5% (inactive),86.8% (inactive),-0.545% (inactive),87.4%,86.8%,-0.96% (inactive),3.87% (inactive)
Cc1ccc(S(=O)(=O)N2CCN(c3nc(C(C)C)c4c(c3C#N)CC(C)(C)OC4)CC2)cc1,65% (inactive),111% (inactive),79.6% (inactive),9.54% (inactive),70%,79.6%,-1.22% (inactive),-3.09% (inactive)
CCCn1cnc2c(cnn2-c2ccc(F)cc2)c1=O,100% (inactive),90.9% (inactive),98.8% (inactive),1.56% (inactive),97.3%,98.8%,-0.78% (inactive),0.16% (inactive)
Cc1ccc2nc(C3CCN(CC(=O)N4CCCCCC4)CC3)[nH]c2c1,84% (inactive),108% (inactive),96.3% (inactive),-10.6% (inactive),107%,96.3%,-1.1% (inactive),0.73% (inactive)
CCOC(=O)Nc1nnc(-c2ccccc2OC)s1,86% (inactive),98.2% (inactive),93.9% (inactive),0.53% (inactive),93.3%,93.9%,-0.14% (inactive),-4.68% (inactive)
CCC1Oc2ccc(C)cc2N(CC(=O)NCCCN2CCCCC2CC)C1=O (configuration not stated),99% (inactive),83.7% (inactive),87.5% (inactive),-6.5% (inactive),93.9%,87.5%,-0.78% (inactive),-0.66% (inactive)
CN(C)c1nc(OCCOC(=O)Nc2ccc(Cl)cc2Cl)nc(N(C)C)n1,70% (inactive),103% (inactive),96.3% (inactive),16.4% (inactive),79.9%,96.3%,-5.21% (inactive),2.91% (inactive)
CCCn1c(SCC(=O)NC(=O)NCc2ccco2)n[nH]c1=O,101% (inactive),90.4% (inactive),96.6% (inactive),1.45% (inactive),95.1%,96.6%,-2.8% (inactive),-3.64% (inactive)
CC(CN1c2ccccc2Sc2ccccc21)N(C)C (configuration not stated),88% (inactive),62.9% (inactive),92.2% (inactive),4.55% (inactive),87.7%,92.2%,-2.73% (inactive),-1.67% (inactive)
O=C(O)CCn1[nH]c(=O)ccc1=O,87% (inactive),102% (inactive),97.3% (inactive),3.97% (inactive),93.4%,97.3%,-2.05% (inactive),1.77% (inactive)
O=C(CSc1nnc(-c2ccco2)n1CC1CCCO1)NC1CCCC1 (configuration not stated),116% (inactive),94.6% (inactive),94.3% (inactive),7.47% (inactive),86.8%,94.3%,-2% (inactive),-5.27% (inactive)
CC1=C(C)C(=O)C(CCCCC#CCCCC#CCO)=C(C)C1=O,62% (inactive),78.8% (inactive),56.6% (inactive),23.8% (inactive),32.8%,56.6%,2.99% (inactive),-1.5% (inactive)
CCOC(=O)Cc1cc(=O)n2[nH]c(C)c(-c3ccc(OC)cc3)c2n1,103% (inactive),56.1% (inactive),92.6% (inactive),9.51% (inactive),83.1%,92.6%,-4.34% (inactive),-1% (inactive)
CN1CCc2c(sc3c2c(=O)n(-c2cccc(Cl)c2)c2nncn32)C1,102% (inactive),84.5% (inactive),95.8% (inactive),-13.3% (inactive),109%,95.8%,-2.6% (inactive),-5.41% (inactive)

Structure (SMILES),viability [1],viability [2],viability [3],differential viability (reversal) ([4]; H69AR cells + 2 uM doxorubicin),"viability [4, 7]","viability [4, 8]",inhibition [5],inhibition [6]
CN(C)C(=O)CSc1nnc2sc3ccccc3n12,71% (inactive),105% (inactive),89.2% (inactive),-6.11% (inactive),95.3%,89.2%,-8.63% (inactive),1.82% (inactive)
CCOC(=O)C1CSC(CC(=O)Nc2ccc(Cl)cc2)C(=O)N1 (configuration not stated),86% (inactive),111% (inactive),103% (inactive),11.6% (inactive),91.4%,103%,0% (inactive),-3.64% (inactive)
Cc1nc2nc(-c3cccnc3)nn2c(C)c1Cl,109% (inactive),87.4% (inactive),102% (inactive),12.9% (inactive),89.2%,102%,-3.78% (inactive),-3.27% (inactive)
CCC(C(=O)NC(C)CCc1ccco1)n1nc(C)n2c(cc3occc32)c1=O (configuration not stated),129% (inactive),103% (inactive),83.5% (inactive),-16.1% (inactive),99.7%,83.5%,-6.3% (inactive),-1.64% (inactive)
CCCCC(=O)Nc1ccc(NC(=O)C2CC2)nc1,91% (inactive),108% (inactive),101% (inactive),-4.46% (inactive),106%,101%,-1.51% (inactive),-1.13% (inactive)
COc1ccc(C(=O)NC(=O)CSc2nnc(-c3ccco3)n2-c2ccccc2)cc1,90% (inactive),109% (inactive),105% (inactive),16.3% (inactive),88.7%,105%,-7.3% (inactive),-0.55% (inactive)
CC1CCCN(S(=O)(=O)c2ccc(C(=O)Nc3nnc(-c4ccccc4Cl)o3)cc2)C1 (configuration not stated),87% (inactive),11.1% (active),18.9% (active),-19% (inactive),37.9%,18.9%,11.6% (inactive),6.56% (inactive)
O=C(NC1CCCC1)C(NS(=O)(=O)c1cccc2nsnc12)c1ccccc1 (configuration not stated),116% (inactive),103% (inactive),79% (inactive),-2.47% (inactive),81.5%,79%,-8.08% (inactive),8.18% (inactive)
O=C(c1csc2ccccc12)N1CCCCCC1,109% (inactive),83.7% (inactive),104% (inactive),9.99% (inactive),93.9%,104%,-1.51% (inactive),-3.87% (inactive)
CCOC(=O)c1c2n(c3ccc(O)cc13)CCCCC2,111% (inactive),89.7% (inactive),82.4% (inactive),1.8% (inactive),80.6%,82.4%,-7.47% (inactive),0% (inactive)
CC(=O)Nc1c(C(=O)O)[nH]c2ccccc12,103% (inactive),97.9% (inactive),104% (inactive),3.33% (inactive),101%,104%,-4.46% (inactive),-8.36% (inactive)
C[C@]12CC[C@@H]3c4ccc(O)cc4CC[C@H]3[C@@H]1CCC2=O,120% (inactive),63.4% (inactive),91.8% (inactive),4.7% (inactive),87.1%,91.8%,-1.56% (inactive),0.5% (inactive)
O=C(O)c1ccccc1Nc1cccc(C(F)(F)F)c1,135% (inactive),69.6% (inactive),88.6% (inactive),11.3% (inactive),77.3%,88.6%,-1.3% (inactive),2% (inactive)
C[C@H](CS)C(=O)N1CCC[C@H]1C(=O)O,93% (inactive),92.7% (inactive),99.8% (inactive),8.21% (inactive),91.6%,99.8%,-2.47% (inactive),2.83% (inactive)
Cc1ccc(F)cc1NC(=O)c1cccc2nccnc12,91.5% (inactive),76.5% (inactive),91.1% (inactive),6.75% (inactive),84.3%,91.1%,-1.2% (inactive),0.48% (inactive)
NC(=O)C1CCN(c2nc(-c3ccccc3)nc3ccccc23)CC1,114% (inactive),77.2% (inactive),66.3% (inactive),-2.88% (inactive),69.2%,66.3%,-3.15% (inactive),-4.03% (inactive)
CC(C)(C#N)Nn1cnnc1,135% (inactive),104% (inactive),85.9% (inactive),-4.76% (inactive),90.7%,85.9%,-4.73% (inactive),4.18% (inactive)

# — PubChem BioAssay
